In ChEMBL document CHEMBL2331265, “Physangulidine A, a withanolide from Physalis angulata, perturbs the cell cycle and induces cell death by apoptosis in prostate cancer cells” (2013):
Active and inactive are the calls of the source. The calls are words filed in the database; no cut-off is given here.

Experiments:
[1] = test system: DU-145; test: Inhibition of mitosis in human DU145 cells assessed as abnormal mitosis at 10 uM after 48 hrs by fluorescent microscopy; format: functional, cell-based
Method in brief: (§1)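 DU145 plated at 2.5 × 10^4 on glass coverslips, 18 h. Then 10 μM compound for 24 or 48 h, or DMSO for 48 h. Fixed in 4% paraformaldehyde, permeabilized with 0.1% Triton X-100, blocked with 3% BSA. Stained with Alexa Fluor 488 anti-α-tubulin (60 min) and DAPI, then imaged by confocal microscopy for aberrant mitotic figures.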

[2] = test system: DU-145; test: Inhibition of mitosis in human DU145 cells assessed as condensed chromosomes and mitotic spindles formation at 10 uM after 24 hrs by fluorescent microscopy; format: functional, cell-based; method in brief: as §1
[3] = test system: DU-145; test: Induction of apoptosis in human DU145 cells assessed as DNA fragmentation formation at 10 uM after 48 to 72 hrs […]; format: functional, cell-based
Method in brief: (§2)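 Cells (2 × 10^6, adherent plus floating) collected after 10 μM compound or DMSO. Lysed in 1% NP-40/EDTA/Tris, treated with RNase A (1 h, 37 °C) then proteinase K (1 h, 50 °C). Phenol–chloroform extracted, precipitated with isopropanol. Run on a 1.8% agarose gel, ethidium bromide stained, UV read for the oligonucleosomal DNA ladder.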

[4] = test system: PC-3; test: Induction of apoptosis in human PC3 cells assessed as DNA fragmentation formation at 10 uM after 48 to 72 hrs […]; format: functional, cell-based; method in brief: as §2
[5] = test system: PC-3; test: Induction of apoptosis in human PC3 cells assessed as PARP-1 cleavage at 10 uM after 24 to 72 hrs by immunoblotting; format: functional, cell-based
Method in brief: (§3)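 Cells treated with 10 μM compound or DMSO over a time course. Lysed in Tris/NaCl/EDTA/deoxycholate/IGEPAL buffer, pH 7.5, with protease and phosphatase inhibitors. Protein measured by BCA and equal amounts immunoblotted. Membranes blocked in 5% milk, then probed overnight at 4 °C with anti-PARP-1 (200 ng/mL; full length 116 kDa, cleaved 89 kDa) or anti-cleaved caspase-3 (1:1000). GAPDH loading control, chemiluminescent detection.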

[6] = test system: PC-3; test: Induction of apoptosis in human PC3 cells assessed as caspase-3 activation at 10 uM after 24 to 72 hrs by immunoblotting; format: functional, cell-based; method in brief: as §3
[7] = test system: DU-145; test: Induction of apoptosis in human DU145 cells assessed as PARP-1 cleavage at 10 uM after 24 hrs by immunoblotting; format: functional, cell-based; method in brief: as §3
[8] = test system: DU-145; test: Induction of apoptosis in human DU145 cells assessed as caspase-3 activation at 10 uM after 24 hrs by immunoblotting; format: functional, cell-based; method in brief: as §3
[9] = test system: DU-145; test: Induction of apoptosis in human DU145 cells assessed as caspase-3 activation at 10 uM after 48 to 72 hrs by immunoblotting; format: functional, cell-based; method in brief: as §3
[10] = test system: DU-145; test: Induction of apoptosis in human DU145 cells assessed as PARP-1 cleavage at 10 uM after 48 to 72 hrs by immunoblotting; format: functional, cell-based; method in brief: as §3
[11] = test system: DU-145; test: Induction of apoptosis in human DU145 cells assessed as early apoptotic cells at 10 uM after 72 hrs using annexin V and propidium iodide staining by flow cytometric analysis relative to control; format: functional
Method in brief: (§4)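 DU145 plated at 2 × 10^5 per well and adhered 18 h. Then 5 or 10 μM compound, DMSO or untreated, for 24, 48 or 72 h. Trypsinized, PBS-washed, stained with annexin V-FITC plus propidium iodide. By flow cytometry, quadrants scored as viable, apoptotic (annexin+/PI−), necrotic (PI+ only) or late apoptotic/necrotic (double positive).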

[12] = test system: DU-145; test: Induction of apoptosis in human DU145 cells assessed as viable cells at 10 uM after 72 hrs using annexin V and propidium iodide staining by flow cytometric analysis relative to control; format: functional; conditions: DU-145, 72 h, read-out: Activity; method in brief: as §4
[13] = test system: DU-145; test: Induction of apoptosis in human DU145 cells assessed as late apoptotic cells at 10 uM after 72 hrs using annexin V and propidium iodide staining by flow cytometric analysis relative to control; format: functional; method in brief: as §4
[14] = test system: DU-145; test: Induction of apoptosis in human DU145 cells assessed as necrotic cells at 10 uM after 72 hrs using annexin V and propidium iodide staining by flow cytometric analysis relative to control; format: functional; method in brief: as §4
[15] = test system: DU-145; test: Induction of apoptosis in human DU145 cells assessed as early apoptotic cells at 10 uM after 48 hrs using annexin V and propidium iodide staining by flow cytometric analysis relative to control; format: functional; method in brief: as §4
[16] = test system: DU-145; test: Induction of apoptosis in human DU145 cells assessed as viable cells at 10 uM after 48 hrs using annexin V and propidium iodide staining by flow cytometric analysis relative to control; format: functional; conditions: DU-145, 48 h, read-out: Activity; method in brief: as §4
[17] = test system: DU-145; test: Induction of apoptosis in human DU145 cells assessed as necrotic cells at 10 uM after 48 hrs using annexin V and propidium iodide staining by flow cytometric analysis relative to control; format: functional; method in brief: as §4
[18] = test system: DU-145; test: Induction of apoptosis in human DU145 cells assessed as late apoptotic cells at 10 uM after 48 hrs using annexin V and propidium iodide staining by flow cytometric analysis relative to control; format: functional; method in brief: as §4
[19] = test system: DU-145; test: Induction of apoptosis in human DU145 cells assessed as early apoptotic cells at 10 uM after 24 hrs using annexin V and propidium iodide staining by flow cytometric analysis relative to control; format: functional; method in brief: as §4
[20] = test system: DU-145; test: Induction of apoptosis in human DU145 cells assessed as viable cells at 10 uM after 24 hrs using annexin V and propidium iodide staining by flow cytometric analysis relative to control; format: functional; conditions: DU-145, 24 h, read-out: Activity; method in brief: as §4
[21] = test system: DU-145; test: Induction of apoptosis in human DU145 cells assessed as late apoptotic cells at 10 uM after 24 hrs using annexin V and propidium iodide staining by flow cytometric analysis relative to control; format: functional; method in brief: as §4
[22] = test system: DU-145; test: Induction of apoptosis in human DU145 cells assessed as necrotic cells at 10 uM after 24 hrs using annexin V and propidium iodide staining by flow cytometric analysis relative to control; format: functional; method in brief: as §4
[23] = test system: DU-145; test: Induction of apoptosis in human DU145 cells using annexin V and propidium iodide staining at 5 uM after 72 hrs by flow cytometric analysis; format: functional; method in brief: as §4
[24] = test system: DU-145; test: Antiproliferative activity against human DU145 cells by SRB assay; format: functional
[25] = test system: DU-145; test: Inhibition of colony formation in human DU145 cells at 2.5 to 10 uM after 10 days by clonogenic assay; format: functional, cell-based
Method in brief: (§5)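 DU145 or PC3 plated at 3 × 10^2 per well and adhered 18 h. Then 2.5, 5 or 10 μM compound, DMSO or medium alone. Grown 10 days until colonies were visible. Colonies fixed in 4% paraformaldehyde and stained with 0.25% crystal violet in 25% methanol.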

[26] = test system: PC-3; test: Inhibition of colony formation in human PC3 cells at 2.5 to 10 uM after 10 days by clonogenic assay; format: functional, cell-based; method in brief: as §5
[27] = test system: DU-145; test: Antiproliferative activity against human DU145 cells at 10 uM; format: functional, cell-based
Method in brief: (§6)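 DU145 in DMEM and PC3 in F-12K, each with 10% FBS and penicillin/streptomycin, at 37 °C, 5% CO2. Compound added directly to the medium. Antiproliferative activity read after three days of treatment.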

[28] = test system: PC-3; test: Antiproliferative activity against human PC3 cells at 10 uM; format: functional, cell-based; method in brief: as §6
[29] = test system: DU-145; test: Cell cycle arrest in human DU145 cells assessed as accumulation at G1 phase at 10 uM after 24 hrs using propidium iodide staining by flow cytometry (reference value: 39%); format: functional
[30] = test system: DU-145; test: Cell cycle arrest in human DU145 cells assessed as accumulation at S phase at 10 uM after 24 hrs using propidium iodide staining by flow cytometry (reference value: 28%); format: functional
[31] = test system: DU-145; test: Cell cycle arrest in human DU145 cells assessed as accumulation at G2/M phase at 10 uM after 24 hrs using propidium iodide staining by flow cytometry (reference value: 31%); format: functional
[32] = test system: DU-145; test: Cell cycle arrest in human DU145 cells assessed as accumulation at G1 phase at 10 uM after 48 hrs using propidium iodide staining by flow cytometry (reference value: 37%); format: functional
[33] = test system: DU-145; test: Cell cycle arrest in human DU145 cells assessed as accumulation at S phase at 10 uM after 48 hrs using propidium iodide staining by flow cytometry (reference value: 25%); format: functional
[34] = test system: DU-145; test: Cell cycle arrest in human DU145 cells assessed as accumulation at G2/M phase at 10 uM after 48 hrs using propidium iodide staining by flow cytometry (reference value: 36%); format: functional
[35] = test system: DU-145; test: Induction of cell death in human DU145 cells at 10 uM after 72 hrs by trypan blue exclusion assay; format: functional
Method in brief: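 DU145 left untreated, or given 10 μM compound or DMSO, for 72 h. All adherent and floating cells harvested, stained with trypan blue and counted at once. Result is % blue (nonviable) cells, mean of three independent experiments with standard error.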

[36] = test system: DU-145; test: Induction of apoptosis in human DU145 cells using annexin V and propidium iodide staining at 5 uM after 24 hrs by flow cytometric analysis; format: functional; method in brief: as §4
[37] = test system: DU-145; test: Induction of apoptosis in human DU145 cells using annexin V and propidium iodide staining at 5 uM after 48 hrs by flow cytometric analysis; format: functional; method in brief: as §4

Question: How did the inhibition [1] turn out when C[C@@H]1CC[C@H]2[C@H]3[C@H](O[C@]4([C@]5(O)CC6(C)C(=O)OC5C[C@@]6(C)O)CC[C@@]31O4)[C@H]1O[C@]13CC=CC(=O)[C@]23C [PHYSANGULIDINE A] was run?
Answer: Active

Question: And the inhibition [2]?
Answer: Active

Question: And the Activity [3]?
Answer: Active

Question: What about the Activity [4] of the same compound?
Answer: Active

Question: And the Activity [5]?
Answer: Active

Question: What about the Activity [6] of the same compound?
Answer: Active

Question: And the Activity [7]?
Answer: inactive

Question: And the Activity [8]?
Answer: inactive

Question: And the Activity [9]?
Answer: Active

Question: What about the Activity [10] of the same compound?
Answer: Active

Question: And the Activity [11]?
Answer: 46.4%

Question: What about the viability at 10 µM [12] of the same compound?
Answer: 24.9%

Question: And the Activity [13]?
Answer: 28.4%

Question: And the Activity [14]?
Answer: 0.308%

Question: What about the Activity [15] of the same compound?
Answer: 32.3%

Question: What about the viability at 10 µM [16] of the same compound?
Answer: 53.2%

Question: What about the Activity [17] of the same compound?
Answer: 0.604%

Question: And the Activity [18]?
Answer: 13.9%

Question: And the Activity [19]?
Answer: 7.44%

Question: And the viability at 10 µM [20]?
Answer: 88.1%

Question: What about the Activity [21] of the same compound?
Answer: 3.71%

Question: And the Activity [22]?
Answer: 0.77%

Question: And the Activity [23]?
Answer: 11.5%

Question: And the GI50 [24]?
Answer: 3.6 µM

Question: What about the inhibition [25] of the same compound?
Answer: Active

Question: And the inhibition [26]?
Answer: Active

Question: And the inhibition [27]?
Answer: Active

Question: And the inhibition [28]?
Answer: Active

Question: And the Activity [29]?
Answer: 8%

Question: And the Activity [30]?
Answer: 37%

Question: And the Activity [31]?
Answer: 49%

Question: And the Activity [32]?
Answer: 7%

Question: What about the Activity [33] of the same compound?
Answer: 12%

Question: And the Activity [34]?
Answer: 66%

Question: And the Activity [35]?
Answer: 90%

Question: And the Activity [36]?
Answer: 5.2%

Question: What about the Activity [37] of the same compound?
Answer: 9.2%
